Experimental findings from PubChem BioAssay are described below.

Calls of active or inactive are those of the source.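 How the source made its calls, unless noted: active means potentiation averaged over duplicate wells exceeding buffer-only control mean by more than 3 SD; inactive means the rest.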

Experiment [1] can be described thus: nonspecific flux increase, KCNQ1-free cells – parental CHO cells, counter-screen for KCNQ1 potentiator project (AID 493006;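 active means duplicate-averaged activation above buffer control mean plus 5 SD of those controls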;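 on activation: fluorescence ratio of max minus min over baseline after K+ and Tl+ depolarization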). The note with it: parental CHO-K1 cells, FluxOR thallium flux, at 10 µM; active compounds read high. The essentials: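 Material: untransfected host CHO-K1 cells with FluxOR thallium dye. Timing: overnight 37 °C plating, 90 min RT dye, 20 min compound. Detection: kinetic FluxOR fluorescence, 10 s baseline, 110 s after stimulus. Read-out basis: max-minus-min fluorescence over baseline, percent of buffer-to-R-L3 span. Replicates: duplicate wells per compound, percent values averaged.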

For experiment [2], the target named is Potassium voltage-gated channel subfamily KQT member 1 (Homo sapiens) (UniProt P51787). Kind of experiment: enhancement of KCNQ1 channel thallium flux – FluxOR thallium flux, CHO cells, duplicates, confirmation (AID 493007).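 On outcome: cells depolarized by a potassium plus thallium sulfate stimulus after compound.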 To be noted: KCNQ1 cell line, FluxOR thallium flux fluorescence, at 10 µM; active compounds read high, % of reference activator effect, buffer zero. The essentials:
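Test system – KCNQ1-expressing CHO cell line · Incubation – FluxOR dye loading 90 min, compound exposure 20 min, room temperature · Detection – FluxOR Tl+ flux fluorescence, 10 s baseline plus 110 s recording · Controls – buffer-only wells as 0% and R-L3 activator as 100%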

The target in experiment [3] is Potassium voltage-gated channel subfamily KQT member 2 (Rattus norvegicus) (UniProt O88943). In words: KCNQ2 thallium flux enhancement – KCNQ2-CHO-K1 cells, selectivity assay for KCNQ1 potentiator project (AID 493009;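 active means mean duplicate potentiation above the buffer control mean plus 5 SD of buffer wells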;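 further: assay conditions were tuned for KCNQ1 rather than KCNQ2 modulators; signal is max minus min fluorescence divided by baseline after thallium stimulus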). To be noted: FluxOR thallium flux fluorescence, at 10 µM; active compounds read high, scaled: buffer 0, activator control 100.
Sequence of Potassium voltage-gated channel subfamily KQT member 2 (Rattus norvegicus) (O88943 whole entry, looked up): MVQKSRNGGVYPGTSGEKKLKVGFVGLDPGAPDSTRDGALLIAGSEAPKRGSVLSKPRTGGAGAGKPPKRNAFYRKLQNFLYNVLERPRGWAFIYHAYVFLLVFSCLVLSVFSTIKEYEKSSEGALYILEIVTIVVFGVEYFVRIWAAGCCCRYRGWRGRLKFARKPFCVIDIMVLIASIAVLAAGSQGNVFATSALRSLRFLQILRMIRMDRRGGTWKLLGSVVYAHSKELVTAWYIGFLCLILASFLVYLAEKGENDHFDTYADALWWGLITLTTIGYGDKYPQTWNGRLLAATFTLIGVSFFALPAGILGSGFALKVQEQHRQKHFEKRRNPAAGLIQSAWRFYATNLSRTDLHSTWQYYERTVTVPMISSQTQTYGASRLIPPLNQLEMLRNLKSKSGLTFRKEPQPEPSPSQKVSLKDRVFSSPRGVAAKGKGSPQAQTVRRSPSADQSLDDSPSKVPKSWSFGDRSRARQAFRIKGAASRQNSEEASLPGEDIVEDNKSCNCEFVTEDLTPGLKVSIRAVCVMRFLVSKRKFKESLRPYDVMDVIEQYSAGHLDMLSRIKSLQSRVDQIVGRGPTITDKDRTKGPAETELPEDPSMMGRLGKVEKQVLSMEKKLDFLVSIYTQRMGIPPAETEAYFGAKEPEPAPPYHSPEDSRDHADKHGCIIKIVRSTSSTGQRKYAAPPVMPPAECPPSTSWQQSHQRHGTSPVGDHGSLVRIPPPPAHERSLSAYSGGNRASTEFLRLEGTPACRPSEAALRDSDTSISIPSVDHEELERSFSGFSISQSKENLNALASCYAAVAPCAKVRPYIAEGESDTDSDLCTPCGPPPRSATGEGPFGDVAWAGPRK
In experiment [4] the target is Potassium voltage-gated channel subfamily KQT member 1 (Homo sapiens) (UniProt P51787). In words: KCNQ1 activators by electrophysiology – IonWorks patch clamp, KCNQ1-CHO cells, orthogonal assay for KCNQ1 potentiator project, confirmation (AID 493184;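 active means current rise at least 3 SD above the untreated control mean in each of two repeat wells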). The note with it: automated patch clamp current, at 10 µM; active compounds read high. In outline:
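Read-out: Percent current increase versus pre-compound level | Assay system: CHO cells carrying KCNQ1 | Measured by: Automated perforated-patch electrophysiology | Medium: External bath solution at pH 7.4 | Dosing: One dose, 10 µM final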
Background: The patch-clamp technique gives a direct electrical read-out from membranes.

Sequence of Potassium voltage-gated channel subfamily KQT member 1 (Homo sapiens) (P51787 whole entry, looked up): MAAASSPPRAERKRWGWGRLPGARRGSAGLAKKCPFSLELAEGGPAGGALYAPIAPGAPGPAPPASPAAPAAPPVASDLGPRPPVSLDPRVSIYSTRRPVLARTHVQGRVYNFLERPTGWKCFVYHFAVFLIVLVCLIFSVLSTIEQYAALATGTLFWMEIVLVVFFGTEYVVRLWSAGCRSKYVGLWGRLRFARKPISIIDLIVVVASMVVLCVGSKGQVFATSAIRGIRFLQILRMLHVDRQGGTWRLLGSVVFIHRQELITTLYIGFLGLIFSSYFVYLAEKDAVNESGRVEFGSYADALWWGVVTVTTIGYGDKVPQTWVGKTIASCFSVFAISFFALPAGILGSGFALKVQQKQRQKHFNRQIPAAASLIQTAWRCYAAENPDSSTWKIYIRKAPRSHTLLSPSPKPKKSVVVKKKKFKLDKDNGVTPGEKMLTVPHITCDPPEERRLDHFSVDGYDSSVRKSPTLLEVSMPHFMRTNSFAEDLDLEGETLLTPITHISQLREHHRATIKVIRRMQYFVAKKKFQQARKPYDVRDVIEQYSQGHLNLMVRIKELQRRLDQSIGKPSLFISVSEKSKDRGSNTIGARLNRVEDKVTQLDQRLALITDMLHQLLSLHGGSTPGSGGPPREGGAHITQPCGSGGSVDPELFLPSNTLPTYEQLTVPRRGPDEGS

With `CCCS(=O)(=O)c1c(S(=O)(=O)CCC)c2ccc(C(N)=O)cn2c1C(=O)c1ccccc1`, the result in experiment [1], in experiment [2], in experiment [3] and in experiment [4] was inactive.
As to `CC(C)c1nc(Cl)c(C#N)c2c1CCC2`, the result in experiment [1], in experiment [2], in experiment [3] and in experiment [4] was inactive.
As for `S=c1sc2c(Cl)ncnc2n1-c1ccccc1`, in experiment [1], the activation was 302% (active). Further, the potentiation in experiment [2] was 146% (active); in experiment [3] it was 364% (active). Also, the result in experiment [4] was inactive.
On to `CN1CCN(c2nc(-c3cccs3)cc(C(F)(F)F)n2)CC1`, for which, in experiment [1], the activation is 142% (active). For the same molecule, the result in experiment [2], in experiment [3] and in experiment [4] was inactive.
For `CCN1C(=O)/C(=C/c2ccc(C)s2)NC1=S`, in experiment [1], the activation was 208% (active). Moreover, the potentiation is 57.5% (active) in experiment [2] and 258% (active) in experiment [3]. Moreover, in experiment [4], the outcome was inactive.
For the molecule `Cn1c(=O)nc2n(Cc3ccccc3)c3ccccc3cc-2c1=O`, the result in experiment [1], in experiment [2], in experiment [3] and in experiment [4] was inactive.
For `S=C(N/N=C/c1ccccc1Cl)Nc1cccc(Cl)c1Cl`, the result in experiment [1] and in experiment [4] was inactive. In addition, the values for the potentiation in experiment [2] and in experiment [3] were 71% (active) and 173% (active), respectively.
As to `CCC(C)n1c(=S)[nH]c2c(sc3ccc([N+](=O)[O-])cc32)c1=O` (stereo not given), in experiment [1], the activation is 764% (active). Further, the potentiation is 342% (active) in experiment [2] and 709% (active) in experiment [3]. Moreover, the result in experiment [4] was inactive.
As for `CCNC(=S)Nc1nc2c(cc1C(=O)OCC)CCCC2`, the activation in experiment [1] is 140% (active). Besides, the potentiation in experiment [2] was 35% (active); in experiment [3] it was 177% (active). In experiment [4], the outcome was inactive.
`CC(/C=N/n1c(-c2ccc(Cl)cc2)n[nH]c1=S)=C\c1ccco1`: the outcome in experiment [1], in experiment [3] and in experiment [4] was inactive. In addition, the potentiation in experiment [2] is 28% (active).
`Cc1ccc(-c2ccnc(=S)[nH]2)cc1`: the result in experiment [1], in experiment [2], in experiment [3] and in experiment [4] was inactive.
Turning to `Cc1cccc(-c2nnc(NC(=O)c3ccc(Cl)cc3)o2)c1`, the outcome in experiment [1] and in experiment [4] was inactive. Moreover, the potentiation in experiment [2] is 30% (active); in experiment [3], 155% (active).
For `CSc1nsc(SCC(=O)Nc2ccccc2)n1`, the outcome in experiment [1], in experiment [2], in experiment [3] and in experiment [4] was inactive.
Consider `CC(C(=O)O)n1c2ccccc2c2cn[nH]c(=O)c21` (stereo not given), for which the result in experiment [1], in experiment [2], in experiment [3] and in experiment [4] was inactive.
`O=C(NNC(=O)c1ccc2ccccc2c1O)c1cccs1`: the outcome in experiment [1], in experiment [2], in experiment [3] and in experiment [4] was inactive.
Consider `Cc1ccc(-c2c(C(=O)O)c3ccccc3[nH]c2=O)cc1`, for which the result in experiment [1], in experiment [2], in experiment [3] and in experiment [4] was inactive.
Take `CC1CCc2sc3nc(N4CCN(CCO)CC4)n4ncnc4c3c2C1` (stereo not given): the activation in experiment [1] was 510% (active). Moreover, the potentiation is 200% (active) in experiment [2] and 500% (active) in experiment [3]. The outcome in experiment [4] was inactive.
`O=c1c2ccccc2nc(-c2cccc(Cl)c2)n1O`: the activation in experiment [1] is 358% (active). Moreover, the potentiation in experiment [2] is 100% (active); in experiment [3], 327% (active). The outcome in experiment [4] was inactive.
On to `CCc1ccc(NC(=O)C(=O)NNC(=O)c2ccc(OC)cc2)cc1`, for which, in experiment [1], the activation is 326% (active). In addition, the potentiation in experiment [2] is 149% (active); in experiment [3], 367% (active). For the same molecule, in experiment [4], the result was inactive.
The corresponding values for `COc1ccc(-n2nc3c(c2NC(=O)c2ccc4c(c2)OCO4)CS(=O)(=O)C3)cc1` are 224% (active), 75.5% (active), 206% (active) and “inactive”.
On to `O=C(c1ccc(COc2ccc(Cl)cc2)o1)N1CCN(Cc2ccc3c(c2)OCO3)CC1`, for which the result in experiment [1], in experiment [3] and in experiment [4] was inactive. The potentiation in experiment [2] was 25% (active).
For `COc1ccc(-n2c(C)cc(C(=O)CCl)c2C)cc1`, the outcome in experiment [1], in experiment [2], in experiment [3] and in experiment [4] was inactive.
With `O=C(CNC(=O)c1sc2ccccc2c1Cl)OCc1ccccc1`, the outcome in experiment [1], in experiment [2], in experiment [3] and in experiment [4] was inactive.
Regarding `O=C(ONC1=NCCCCC1)c1ccc(Cl)cc1`, the outcome in experiment [1], in experiment [2], in experiment [3] and in experiment [4] was inactive.
Take `CCOc1ccc(C(=O)N2CCCC(c3nc(-c4ccc(C)o4)no3)C2)cc1` (stereo not given): the outcome in experiment [1], in experiment [2], in experiment [3] and in experiment [4] was inactive.
`O=C(NC(=S)N1CCN(c2ccc(Cl)cc2[N+](=O)[O-])CC1)c1cccs1`: the activation in experiment [1] was 188% (active). The figures for the potentiation in experiment [2] and in experiment [3] were 61% (active) and 244% (active), respectively. In addition, the outcome in experiment [4] was inactive.
For the molecule `CCCN(CCC)C(=S)NC(=O)c1ccc(-c2ccccc2)cc1`, the activation in experiment [1] is 436% (active). For the same molecule, the potentiation in experiment [2] is 248% (active); in experiment [3], 556% (active). Also, in experiment [4], the result was inactive.
As for `COc1cccc(OC)c1C(=O)Nc1ccc(C(=O)NCc2ccccc2)cc1`, the outcome in experiment [1], in experiment [2], in experiment [3] and in experiment [4] was inactive.
Turning to `Cc1ccc(C(=O)NNC(=O)CCCCC(=O)NNC(=O)c2ccc(C)cc2)cc1`, the result in experiment [1], in experiment [2], in experiment [3] and in experiment [4] was inactive.
As to `NC(=O)COC(=O)c1ccccc1Nc1ccc(SC(F)F)cc1`, the result in experiment [1] and in experiment [4] was inactive. For the same molecule, the values for the potentiation in experiment [2] and in experiment [3] were 26% (active) and 147% (active), respectively.
